# The whole screen tested about 5,600 compounds, of which about 1,200 (21%) were called active. Inconclusive results (about 3%) are left out.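 Rule for the calls: active = mean inhibition above about 95%, with at least 55% of replicates also reaching it (limit read from the data); inconclusive = meets just one of the two conditions; inactive = meets neither condition.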 Only a sample is shown.
# Assay: inhibitors of intracellular T. cruzi replication, confirmation, NIH3T3 host cells, beta-gal parasites, cherry-pick, set 2 (AID 651740);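 note: plate controls were neutral control median for no effect and positive control median for full effect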
# Settings: T. cruzi beta-gal in NIH3T3, GalScreen luminescence, 90 h; at 2.09 µM; hits give high values
# Procedure, shortened: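 assay system = mouse NIH/3T3 fibroblasts infected with beta-galactosidase T. cruzi Tulahuen C4 | quantity = 5,000 fibroblasts/well | buffer or medium = 2% FBS DMEM with PSG | reagent = 5000 trypomastigotes per well | compound dosing = one concentration, 100 nL compound in DMSO | timing = ≥90 h infection with compound, 60 min read delay | signal = luminescence, GalScreen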
row,SMILES,inhibition
1,COc1ccc(NC(=O)N(C)C[C@H]2OCCCC[C@H](C)Oc3ccc(NC(=O)Nc4ccc(C(F)(F)F)cc4)cc3C(=O)N([C@@H](C)CO)C[C@@H]2C)cc1,113% (active)
2,O=S(=O)(c1ccccc1)N1CC[C@@H]2[C@H]1c1cc(C#Cc3cccc(F)c3)ccc1N[C@@H]2CO,92.6% (inactive)
3,C[C@@H]1CN([C@@H](C)CO)C(=O)c2cc(NC(=O)Nc3cccc4ccccc34)ccc2O[C@H]1CN(C)Cc1ccc(Oc2ccccc2)cc1,106% (active)
4,CN(C)C(=O)c1ccc(-c2ccc([C@H]3[C@@H](CO)N4CCCCN(CC5CC5)C[C@H]34)cc2)cc1,60.8% (inactive)
5,O=C(C[C@@H]1C[C@@H]2c3cc(NC(=O)c4ccc5c(c4)OCO5)ccc3O[C@@H]2[C@@H](CO)O1)NCc1ccc(Cl)cc1,-3.27% (inactive)
6,C[C@@H]1CCCCO[C@@H](CN(C)S(=O)(=O)c2ccc(Cl)cc2)[C@H](C)CN([C@@H](C)CO)C(=O)c2cc(NC(=O)Cc3ccccc3)ccc2O1,80.6% (inactive)
7,Cc1noc(C)c1S(=O)(=O)N(C)C[C@H]1Oc2ccc(N(C)C)cc2CC(=O)N([C@H](C)CO)C[C@@H]1C,-7.54% (inactive)
8,CC(C)CC#Cc1ccc2c(c1)O[C@H](CN(C)Cc1ccncc1)[C@H](C)CN([C@H](C)CO)S2(=O)=O,89.4% (inactive)
9,O=S(=O)(c1ccccc1)N1CC[C@@H]2[C@@H](CO)Nc3ccc(C#Cc4cccc(F)c4)cc3[C@@H]21,101% (active)
10,C[C@@H]1CN([C@H](C)CO)C(=O)CCCn2nncc2CO[C@@H]1CN(C)Cc1ccc(C(=O)Nc2ccccc2N)cc1,59.4% (inactive)
11,Cc1ccccc1-c1ccc([C@@H]2[C@H](CO)N3CCCCN(S(=O)(=O)c4ccc(F)cc4)C[C@@H]23)cc1,62.4% (inactive)
12,CCC(=O)N1CC[C@@H]2[C@@H](CO)N(C)c3ccc(-c4ccc(F)cc4)cc3[C@@H]21,79.1% (inactive)
13,C[C@@H]1CN([C@H](C)CO)C(=O)Cc2cc(NC(=O)Cc3ccccc3)ccc2O[C@H]1CN(C)Cc1ccc(Oc2ccccc2)cc1,20.7% (inactive)
14,C[C@H](CO)N1C[C@H](C)[C@@H](CN(C)Cc2ccc(C(=O)Nc3ccccc3N)cc2)Oc2c(NC(=O)c3ccc(-c4nccs4)cc3)cccc2C1=O,60.5% (inactive)
15,C[C@@H]1CCCCO[C@@H](CN(C)Cc2ccc(C(F)(F)F)cc2)[C@@H](C)CN([C@H](C)CO)C(=O)c2cc(NC(=O)Nc3ccccc3)ccc2O1,64.3% (inactive)
16,Cc1noc(C)c1S(=O)(=O)Nc1ccc2c(c1)C(=O)N([C@@H](C)CO)C[C@@H](C)[C@H](CN(C)S(=O)(=O)c1ccc(Cl)cc1)OCCCC[C@H](C)O2,62.5% (inactive)
17,COc1ccc(C#Cc2ccc([C@@H]3[C@@H](CO)N4CCCCN(C(=O)c5ccncc5)C[C@@H]34)cc2)cc1,30% (inactive)
18,C[C@@H]1CN([C@H](C)CO)C(=O)c2cccc(NC(=O)c3cnccn3)c2O[C@@H]1CN(C)Cc1ccc(C(=O)Nc2ccccc2N)cc1,82.4% (inactive)
19,O=C(Nc1ccc(-c2ccccc2)cc1)[C@H]1[C@H](CO)[C@H]2Cn3c(cccc3=O)[C@H]2N1CC1CC1,33.8% (inactive)
20,COc1ccccc1C#Cc1ccc([C@@H]2[C@H](CO)N3CCCCN(C(=O)C4CCCC4)C[C@@H]23)cc1,98.1% (active)
21,COc1cccc(S(=O)(=O)Nc2ccc3c(c2)[C@H]2C[C@H](CC(=O)NCc4ccc(Cl)cc4)O[C@H](CO)[C@H]2O3)c1,2.49% (inactive)

row,SMILES,inhibition
1,C[C@H]1CN([C@@H](C)CO)S(=O)(=O)c2ccc(C#CC3CCCC3)cc2O[C@H]1CN(C)C(=O)Cc1ccncc1,79.4% (inactive)
2,C[C@@H]1CCCCO[C@H](CN(C)C(=O)NC2CCCCC2)[C@H](C)CN([C@H](C)CO)C(=O)c2cc(NC(=O)Nc3ccc(F)cc3)ccc2O1,105% (active)
3,C/C=C/c1ccc([C@H]2[C@H]3CN(S(=O)(=O)c4ccccc4)CCCCN3[C@H]2CO)cc1,40.8% (inactive)
4,C[C@H](CO)N1C[C@H](C)[C@H](CN(C)C(=O)Nc2ccc(C(F)(F)F)cc2)OCCCC[C@H](C)Oc2ccc(NC(=O)C3CCCCC3)cc2C1=O,109% (active)
5,COCC(=O)N1CC[C@@H]2[C@@H](CO)Nc3ccc(-c4cccc(C#N)c4)cc3[C@@H]21,30.7% (inactive)
6,C[C@@H]1CCCCO[C@@H](CN(C)Cc2ccc3c(c2)OCO3)[C@@H](C)CN([C@@H](C)CO)C(=O)c2cc(NC(=O)Nc3ccccc3)ccc2O1,84.4% (inactive)
7,COc1cccc(S(=O)(=O)N2CCCCN3[C@H](CO)[C@H](c4ccc(-c5ccncc5)cc4)[C@H]3C2)c1,100% (active)
8,CCCNC(=O)N1[C@@H]2c3cccc(=O)n3C[C@H]1[C@H](CO)[C@H]2C(=O)NCC(F)(F)F,23.3% (inactive)
9,C[C@H](CO)N1C[C@H](C)[C@@H](CN(C)S(=O)(=O)c2ccc(F)cc2)Oc2cc(C3=CCCC3)ccc2S1(=O)=O,78.5% (inactive)
10,COc1cccc(S(=O)(=O)N2CCCCN3[C@H](C2)[C@H](c2ccc(C#CC(C)C)cc2)[C@@H]3CO)c1,103% (active)
11,N#C[C@@H]1[C@@H](c2ccc(/C=C/c3ccccc3)cc2)[C@@H](CO)N1C(=O)C1CC1,68.6% (inactive)
12,C[C@@H]1CN([C@H](C)CO)C(=O)c2cc(NS(=O)(=O)c3cccs3)ccc2O[C@@H](C)CCCCO[C@H]1CN(C)Cc1ccc(C(F)(F)F)cc1,112% (active)
13,CCC(=O)N1CCCCN2[C@H](C1)[C@@H](c1ccc(/C=C/c3ccccc3)cc1)[C@@H]2CO,62.7% (inactive)
14,O=C(NCC1CCCCC1)[C@H]1[C@H](CO)[C@H]2Cn3c(cccc3=O)[C@H]2N1C(=O)CC1CC1,30.6% (inactive)
15,COc1ccc(NC(=O)Nc2ccc3c(c2)C(=O)N([C@H](C)CO)C[C@@H](C)[C@H](CN(C)Cc2ccc(Cl)c(Cl)c2)OCCCC[C@@H](C)O3)cc1,114% (active)
16,CCCC#Cc1ccc2c(c1)O[C@H](CN(C)C(=O)CC)[C@@H](C)CN([C@H](C)CO)S2(=O)=O,38.5% (inactive)
17,C[C@@H]1CN([C@H](C)CO)C(=O)c2cc(/C=C/c3ccccc3)cnc2O[C@@H]1CN(C)Cc1ccncc1,2.78% (inactive)
18,Cc1cccc(-c2ccc([C@@H]3[C@@H](CO)N4CCCCN(S(=O)(=O)c5cccs5)C[C@H]34)cc2)c1,94.4% (inactive)
19,C[C@@H]1CN([C@H](C)CO)C(=O)c2cc(C#CC3CCCCC3)cnc2O[C@@H]1CN(C)C(=O)NC1CCCC1,66.9% (inactive)
20,C[C@@H]1CN([C@@H](C)CO)C(=O)c2cc(NC(=O)Nc3ccc4c(c3)OCO4)ccc2O[C@@H]1CN(C)Cc1ccc(Oc2ccccc2)cc1,-1.56% (inactive)
21,Cc1ccc(-c2ccc([C@H]3[C@H](CO)N4CCCCN(Cc5cncnc5)C[C@@H]34)cc2)cc1,50.8% (inactive)

row,SMILES,inhibition
1,CC(C)CC#Cc1ccc2c(c1)O[C@H](CN(C)C(=O)C1CC1)[C@@H](C)CN([C@@H](C)CO)S2(=O)=O,58.8% (inactive)
2,C[C@@H]1CN([C@H](C)CO)C(=O)c2cc(NS(=O)(=O)c3ccc(Cl)cc3)ccc2O[C@@H](C)CCCCO[C@H]1CN(C)Cc1ccccc1,94.6% (inactive)
3,CC(=O)N(C)C[C@H]1Oc2cc(C#CCN(C)C)ccc2S(=O)(=O)N([C@@H](C)CO)C[C@@H]1C,91.3% (inactive)
4,O=C(C1CCCC1)N1CCCCN2[C@@H](CO)[C@H](c3ccc(-c4cccc(F)c4)cc3)[C@@H]2C1,78.2% (inactive)
5,O=S(=O)(Cc1ccccc1)N1CCCCN2[C@@H](CO)[C@H](c3ccc(-c4ccccc4)cc3)[C@@H]2C1,78.8% (inactive)
6,C[C@H](CO)N1C[C@H](C)[C@H](CN(C)Cc2ccc(C(F)(F)F)cc2)OCCCC[C@H](C)Oc2ccc(NS(=O)(=O)c3ccc(Cl)cc3)cc2C1=O,104% (active)
7,C[C@@H]1CN([C@@H](C)CO)S(=O)(=O)c2ccc(C#CCN(C)C)cc2O[C@H]1CN(C)C(=O)C1CC1,98.9% (active)
8,O=C(Nc1cc(F)ccc1F)N1CCCCN2[C@H](CO)[C@@H](c3ccc(-c4cncnc4)cc3)[C@H]2C1,13.7% (inactive)
9,C[C@H]1CN([C@@H](C)CO)S(=O)(=O)c2ccc(C#CC3CCCC3)cc2O[C@@H]1CN(C)C(=O)c1cccc(F)c1,100% (active)
10,O=C(c1cccnc1)N1CCCCN2[C@@H](CO)[C@H](c3ccc(C#Cc4ccccc4)cc3)[C@@H]2C1,41.7% (inactive)
11,O=C(C[C@H]1CC[C@@H]2[C@H](COC[C@H](O)CN2Cc2ccc(Oc3ccccc3)cc2)O1)N1CCN(c2ccccc2)CC1,21.7% (inactive)
12,C[C@@H]1CCCCO[C@H](CN(C)Cc2ccc(C(F)(F)F)cc2)[C@H](C)CN([C@H](C)CO)C(=O)c2cc(NC(=O)Nc3ccc(F)cc3)ccc2O1,117% (active)
13,C[C@@H]1CCCCO[C@H](CN(C)S(=O)(=O)c2ccc(Cl)cc2)[C@H](C)CN([C@@H](C)CO)C(=O)c2cc(NS(=O)(=O)c3cccs3)ccc2O1,79.2% (inactive)
14,CNC[C@@H]1Oc2cc(C#CCC3CCCC3)ccc2S(=O)(=O)N([C@H](C)CO)C[C@H]1C,31.6% (inactive)
15,O=C(C1CCC1)N1CCCCN2[C@H](CO)[C@H](c3ccc(-c4ccncc4)cc3)[C@@H]2C1,24.4% (inactive)
16,O=C(CN1CCOCC1)N1CCCCN2[C@@H](CO)[C@H](c3ccc(/C=C/c4ccccc4)cc3)[C@@H]2C1,25.9% (inactive)
17,C[C@@H]1CN([C@H](C)CO)C(=O)c2cc(NS(C)(=O)=O)ccc2O[C@@H](C)CCCCO[C@H]1CN(C)S(=O)(=O)c1cn(C)cn1,-5.24% (inactive)
18,CCC(=O)N1CCCCN2[C@H](C1)[C@@H](c1ccc(-c3ccc(F)cc3)cc1)[C@@H]2CO,-6.94% (inactive)
19,OC[C@H]1[C@H](c2ccc(-c3cccc(F)c3)cc2)[C@@H]2CN(Cc3cncnc3)CCCCN12,60.7% (inactive)
20,CN1C(=O)c2cc(NC(=O)c3cnccn3)ccc2OC[C@@H]2O[C@@H](CC(=O)N[C@H]3CCN(Cc4ccccc4)C3)CC[C@H]21,32.2% (inactive)
21,O=C(C1CCC1)N1CCCCN2[C@H](CO)[C@H](c3ccc(-c4cccc(F)c4)cc3)[C@@H]2C1,62% (inactive)

row,SMILES,inhibition
1,C[C@H]1CN([C@@H](C)CO)C(=O)c2ccccc2-c2ccccc2CO[C@@H]1CN(C)S(=O)(=O)c1ccc(C(F)(F)F)cc1,71.5% (inactive)
2,COc1ccc(S(=O)(=O)N(C)C[C@H]2Oc3c(NC(=O)Nc4cccc5ccccc45)cccc3C(=O)N([C@@H](C)CO)C[C@H]2C)cc1,90.2% (inactive)
3,O=C(Cc1ccccc1)N1CC[C@H]2[C@H](CO)Nc3ccc(-c4ccccc4F)cc3[C@H]21,64.2% (inactive)
4,Cc1ccc(S(=O)(=O)N2C[C@@H](O)COC[C@@H]3O[C@H](CC(=O)NCc4ccc(Cl)c(Cl)c4)CC[C@H]32)cc1,50.2% (inactive)
5,CCCNC(=O)N(C)C[C@@H]1Oc2ncc(C#Cc3ccccc3F)cc2C(=O)N([C@@H](C)CO)C[C@H]1C,94.5% (inactive)
6,OC[C@@H]1Nc2ccc(-c3cccc(F)c3)cc2[C@H]2[C@@H]1CCN2Cc1ccncc1,55.6% (inactive)
7,C[C@@H]1CN([C@H](C)CO)S(=O)(=O)c2ccc(-c3cccc(C#N)c3)cc2O[C@@H]1CN(C)C(=O)Nc1ccccc1F,85.2% (inactive)
8,N#Cc1ccc(-c2ccc3c(c2)[C@@H]2[C@@H](CCN2C(=O)Cc2ccncc2)[C@@H](CO)N3)cc1,54.9% (inactive)
9,Cc1ccc(S(=O)(=O)Nc2ccc3c(c2)C(=O)N([C@H](C)CO)C[C@H](C)[C@H](CN(C)Cc2ccc(Cl)c(Cl)c2)O3)cc1,74% (inactive)
10,C[C@@H]1CN([C@@H](C)CO)C(=O)CCCn2cc(nn2)CO[C@@H]1CN(C)S(=O)(=O)c1ccccc1F,34.3% (inactive)
11,C[C@@H]1CN([C@H](C)CO)S(=O)(=O)c2ccc(C#CC3CCCC3)cc2O[C@@H]1CN(C)C(=O)Cc1ccncc1,66.3% (inactive)
12,C[C@H](CO)N1C[C@H](C)[C@@H](CN(C)C(=O)C2CCCCC2)Oc2cc(-c3ccccc3)ccc2S1(=O)=O,68.2% (inactive)
13,Cc1ccc(S(=O)(=O)N(C)C[C@@H]2OCCCC[C@@H](C)Oc3ccc(NS(=O)(=O)c4ccc(F)cc4)cc3C(=O)N([C@H](C)CO)C[C@H]2C)cc1,76.8% (inactive)
14,COc1ccc(S(=O)(=O)N2CCCCN3[C@H](C2)[C@H](c2ccc(C#CCC(C)C)cc2)[C@@H]3CO)cc1,109% (active)
15,C[C@H](CO)N1C[C@H](C)[C@@H](CN(C)C(=O)Nc2cc(F)ccc2F)Oc2cc(C#CC3CC3)ccc2S1(=O)=O,51.9% (inactive)
16,COc1ccc(CN(C)C[C@H]2OCCCC[C@H](C)Oc3ccc(NC(=O)Nc4ccc5c(c4)OCO5)cc3C(=O)N([C@H](C)CO)C[C@@H]2C)cc1,83% (inactive)
17,COc1cccc(S(=O)(=O)N2C[C@@H](O)COC[C@@H]3O[C@H](CC(=O)Nc4ccccc4)CC[C@H]32)c1,1.83% (inactive)
18,Cc1ccc(S(=O)(=O)N(C)C[C@H]2OCCCC[C@H](C)Oc3ccc(NC(=O)Cc4ccccc4)cc3C(=O)N([C@@H](C)CO)C[C@@H]2C)cc1,95% (inactive)
19,C[C@@H]1CN([C@H](C)CO)S(=O)(=O)c2ccc(C#CCC3CCCC3)cc2O[C@H]1CN(C)C(=O)CC1CC1,106% (active)
